High-throughput results as filed in PubChem.
Rows were chosen to be rich in hits. Some 4.2% of all compounds tested hit in one or more screens of this group.
ANO1 block – TMEM16A chloride channel inhibitors, primary screen, cell-based, HTS | Anoctamin-1 (Mus musculus), Q8BHY3 | 1.2% of 310,000 active | normalized B-score (activity score, 25-100; higher = stronger inhibition) at 10 µM | HEK293 TMEM16A/YFP iodide influx fluorescence, ionomycin;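 active means ratio plate-corrected score three or more library SD toward inhibition, starting fluorescence score within five deviations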;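 further: score derived from kinetic fluorescence span divided by baseline fluorescence per well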
CHOP inhibitor – inhibitors of CHOP promoter induction, primary screen, cell-based, unfolded protein response, luciferase reporter. CHO-K1 CHOP-promoter luciferase, tunicamycin-induced, 15-18 h. inhibition, % at 10 µM. 3.8% of 220,000 active;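 active means compounds that reduced the stress-induced luciferase reporter signal by more than about 70% of percent inhibition, limit read from the data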;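 further: 0% = tunicamycin plus vehicle and 100% = wells without tunicamycin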
Hep lipid drop – inhibitors of hepatocyte lipid droplet formation, primary screen, imaging, high-throughput imaging, BODIPY stain; AML12 mouse hepatocytes, oleate lipid droplets; inhibition, % at 6.5 µM; 0.4% of 240,000 active; AID 1656, 2009;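 active means lipid droplet intensity inhibited by at least 50%, with more than 500 cells counted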
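Assay system: AML12 hepatocytes (mouse); Probe or stimulus: oleic acid at 100 µM to induce lipid droplet formation; Dosing: compound at 6.5 µM only; Schedule: compound with oleate, overnight; Detection: fluorescence imaging, 20x objective, two fields per well; Measure: % inhibition of lipid droplet signal.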
ANO1 activ – TMEM16A chloride channel activators or potentiators, primary screen, cell-based, HTS. Anoctamin-1 (Mus musculus), Q8BHY3. HEK293 TMEM16A/YFP-H148Q/I152L, iodide quench fluorescence; active compounds read low. B-score at 10 µM. 0.3% of 340,000 active;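 active means fluorescence-ratio B-score plate-corrected deviation score at least 3 library SD below zero, with starting fluorescence score within 5 deviations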;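 further: channel opened by trigger with iodide after compound preincubation; score built on the fluorescence ratio of max minus min over baseline; more negative score means more quench and so TMEM16A activation or potentiation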
XBP1 UPR activ – activators of adaptive XBP1 UPR arm, primary screen, cell-based, CHO-XBP1 luciferase reporter, luminescence, uHTS. activation, % at 20 µM. 0.33% of 330,000 active. IRE1-XBP1 UPR activation; percent of tunicamycin response, DMSO as zero. AID 463104, 2010;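 active means versus positive control, 20 µM dose yields 30% or more activation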;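 further: 100% = tunicamycin at 10 µg/mL and 0% = DMSO only wells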
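Test system: CHO-XBP1 luciferase reporter cells | Buffer or medium: Serum-containing F12 medium, 10% FBS | Schedule: 6 h compound exposure at 37 °C, 5% CO2 | Detection: Steady-Glo luciferase glow luminescence, 10 min after reagent addition | Read-out basis: Activation, % of tunicamycin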
UPR CHOP act – activators of apoptotic CHOP UPR arm, primary screen, cell-based, CHO-CHOP luciferase reporter, luminescence, uHTS | UPR activation; percent of tunicamycin response over DMSO baseline | activation, % at 10 µM | 0.34% of 330,000 active | AID 449763, 2010;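 active means at 10 µM dose, activation of 40% or more, normalized to positive control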;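 further: 100% = tunicamycin at 10 µg/mL and 0% = DMSO alone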
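Test system: CHO CHOP reporter cells. Input: 500 CHO-CHOP cells per well. Medium: F12 with 10% FBS. Technique: luciferase luminescence. Measure: percent activation relative to tunicamycin control. Dosing: 10 µM compound, 0.5% DMSO. Timing: 16-18 h cell attachment, then 6 h compound exposure, 37 °C.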
Lipid drop inh – hepatocyte lipid droplet accumulation inhibitors, confirmation, imaging, AML12 mouse hepatocytes, single concentration, high-content; shares compounds with Hep lipid drop; BODIPY lipid droplet imaging; droplets induced with 100 µM oleic acid; inhibition, % at 5.2 µM; 65% of 870 active;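 active means inhibition of lipid droplet metric at least 50%, with more than 300 cells in each of four replicates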;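 further: plate controls were DMSO with oleic acid for no effect and 5 µM Triacsin-C for full effect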
AML12 tox img – AML12 hepatocyte cytotoxicity, counter-screen for hepatic lipid droplet formation project, imaging, DAPI nuclear morphology imaging; z-score at 5 µM; AID 463200, 2010; AML12 mouse hepatocytes; active compounds read high; cells fed 100 µM oleate overnight; shares compounds with Hep lipid drop; 3% of 870 active; in the data active means z-score above about 6.3;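 further: compound exposure lasted overnight at 37 °C before fixation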
AML12 tox ATP – AML12 hepatocyte cytotoxicity, confirmation, cytotoxicity control for hepatic lipid droplet formation project, cell-based, single concentration. cytotoxicity, % at 50 µM. 530 tested, under 10 active. AML12 mouse hepatocyte viability, ATP luminescence; cells loaded with 100 µM oleic acid. shares compounds with Hep lipid drop;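 active means cytotoxicity above 50% in each of four replicates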;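 further: compound exposure lasted overnight at 37 °C before the ATP read; 0% = DMSO-treated cells and 100% = wells with no cells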
Active calls of the source: *; i = inactive; . = no result shown.

SMILES	ANO1 block	CHOP inhibitor	Hep lipid drop	ANO1 activ	XBP1 UPR activ	UPR CHOP act	Lipid drop inh	AML12 tox img	others
O=C(Nc1ccc(F)cc1)C1CC(=O)n2c(nc3ccccc32)N1 (stereo not given)	i	33	0	i	-3	1	.	.
O=C(Nc1nc(-c2ccc(Cl)s2)cs1)c1ccco1	i	42	-30	i	5	4	.	.
Cc1ccc(NC(=O)c2noc3c2CCc2ccccc2-3)cc1	i	15	26	i	7	4	.	.
CCOc1ccc(C(=O)NCC(=O)NC(C)CCc2ccccc2)cc1OCC (stereo not given)	i	.	75*	i	-3	-3	106*	1.1	AML12 tox ATP=16
CCOc1ccc(CCNC(=O)CSc2cc(=O)n(C)c3cc(Cl)ccc23)cc1OCC	i	11	78*	i	-3	4	78*	-0.28	AML12 tox ATP=-1
COc1cc(NC(=O)c2cccs2)c(OC)cc1NC(=O)CCC(=O)Nc1ccc2ncccc2c1	.	32	68*	i	-3	1	95*	0.97	AML12 tox ATP=68
O=C(Cc1cccc2ccccc12)Nc1c(F)cccc1F	i	.	55*	i	3	4	82*	-0.75	AML12 tox ATP=9
O=C(NCCNc1nccc(C(F)(F)F)n1)c1cccs1	i	13	-3	i	-3	-2	.	.
CCc1ccc2nc(SCC(=O)Nc3nnc(C)s3)c(C)cc2c1	i	-3	4	i	-3	-1	.	.
Fc1ccc2nc(Nc3ccccc3)sc2c1	i	45	-1	i	2	3	.	.
FC(F)(F)COc1nc(N2CCOCC2)nc(N(c2ccccc2)c2ccccc2)n1	i	-6	51*	i	-3	4	73*	0.91	AML12 tox ATP=-14
O=c1c2c(-c3ccccc3)csc2ncn1/N=C/c1ccc(O)c([N+](=O)[O-])c1	i	8	6	i	12	0	.	.
CCOc1ccc(CCNC(=O)c2nnc(Cc3ccc(F)cc3)o2)cc1OCC	i	22	102*	i	3	-1	106*	-0.35	AML12 tox ATP=10
CSc1ccccc1NC(=O)CN(C)CC(=O)NCc1ccccc1	i	26	7	i	0	-1	.	.
CCCSC1=C(C#N)C(c2cccs2)C(C(=O)Nc2ccccc2)=C(C)N1 (stereo not given)	i	10	54*	i	-4	0	93*	-0.17	AML12 tox ATP=-2
O=C(Nc1ccc(OCc2ccccc2)cc1)c1cccc([N+](=O)[O-])c1	i	41	-2	i	2	9	.	.
CCOc1cc(CNC(=O)CCCn2c(=O)c3cccn3c3cccnc32)cc(OCC)c1OCC	i	.	92*	i	6	1	107*	0.45	AML12 tox ATP=-2
CCOC(=O)C1CCN(C(=O)C2(NC(=O)Nc3ccccc3Cl)CCCCC2)CC1	i	12	73*	i	-1	1	101*	0.094	AML12 tox ATP=11
COc1cccc(-c2cn(-c3cccc(C(F)(F)F)c3)c(=S)[nH]2)c1	i	.	59*	i	.	.	2	0.35
CCCN1C(=O)/C(=C2/C=Cc3ccccc3N2CC)SC1=S	i	40	85*	i	-5	-3	105*	-0.13	AML12 tox ATP=13
